Source: PubChem
LEDGF integ inh: blocks HIV-1 LEDGF/p75-dependent DNA integration | 370,000 compounds, 0.64% hits | AID 743269 | TR-FRET IN-LEDGF/p75 DNA integration, Eu/Cy5 | inhibition, % at 3.7 µM;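 active = inhibition above the screen-wide mean plus 3 SD, cut at about 13% in these data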;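 also: signal is the Cy5 over europium emission ratio at 671 and 618 nm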
SIAE primary: human SIAE inhibition, primary screen | 370,000 compounds, 0.69% hits | SIAE FP-Rh probe binding, fluorescence polarization | inhibition, % at 9.66 µM | AID 1053197;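 active = inhibition above a cutoff: mean of compounds within the control limits plus 3 SD of those, cut at about 17% in these data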
MBD2 DNA inh: MBD2-methylated oligo binding inhibition; TR-FRET, MBD2 binding to methylated oligonucleotide; inhibition, % at 4.4 µM; 370,000 compounds, 0.31% hits; in the data active = inhibition above about 13%
PRMT1 inh: inhibitors of human PRMT1; AID 652257; Q99873; recombinant PRMT1, activity-based probe fluorescence polarization; 370,000 compounds, 1.3% hits; inhibition, % at 2.79 µM;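 active = inhibition above about 21% made by adding two undisclosed values, limit read from the data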
UHRF1 binding: human UHRF1 methylated DNA binding inhibitors | Q96T88 | UHRF1 binding to methylated oligo, TR-FRET | inhibition, % at 4.4 µM | 370,000 compounds, 0.75% hits; in the data active = inhibition above about 21%;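 also: UHRF1 SRA domain binding a hemimethylated CpG hairpin DNA probe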
TDP2 absorb: blocks human TDP2 phosphodiesterase activity; inhibition, % at 12.8 µM; 370,000 compounds, 0.34% hits; O95551; recombinant TDP2, T5PNP hydrolysis, p-nitrophenol absorbance 415 nm;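 active = inhibition above the mean of all tested compounds plus 3 SD, set per campaign, cut at about 25% in these data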
Target sequence (O95551 whole entry, looked up): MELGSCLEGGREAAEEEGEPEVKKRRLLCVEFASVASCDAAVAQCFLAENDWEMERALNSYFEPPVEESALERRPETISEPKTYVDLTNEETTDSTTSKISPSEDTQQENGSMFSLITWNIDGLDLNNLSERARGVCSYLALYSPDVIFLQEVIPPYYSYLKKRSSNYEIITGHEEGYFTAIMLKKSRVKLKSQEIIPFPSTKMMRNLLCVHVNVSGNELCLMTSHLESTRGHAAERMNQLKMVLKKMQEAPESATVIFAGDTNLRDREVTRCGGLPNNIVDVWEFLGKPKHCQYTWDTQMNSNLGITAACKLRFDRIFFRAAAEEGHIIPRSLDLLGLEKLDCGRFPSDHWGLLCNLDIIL
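Incubation: 2 h at 37 °C; Test system: recombinant human TDP2; Quantity: enzyme 120 nM; Read-out basis: percent inhibition; Medium: 50 mM Tris-HCl pH 7.5 with Mg2+, KCl, DTT, BSA; Repeats: single replicate; Compound: 12.8 µM single point, 1% DMSO; Signal: epi absorbance; Reagent: 5 mM T5PNP chromogenic substrate; Benchmarks: no-enzyme high, DMSO-plus-enzyme low.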
Each line names hits and unclear results; the compound was inactive in the other large screens. Only some compounds are listed: those with a hit (about 3.3% of all), similar ones and a draw of the others.

CC1CN(C2CCN(S(=O)(=O)c3ccc(F)cc3)CC2)CC(C)O1 (stereo not given)	UHRF1 binding 21
Cc1ccccc1CN[C@@H]1CC[C@@]23CCCN2C(=O)CCC[C@H]3C1	none
Cc1ccccc1CNC(=O)CN1CCCc2ccccc21	none
COC(=O)[C@]12C[C@H](CC(=O)NCc3ccccc3)C(=O)N(Cc3ccc4c(c3)OCO4)C1=C[C@H](C(C)C)O[C@@H]2C1CC1	none
CC1CCN(c2ccc(C(=O)O)cc2NS(=O)(=O)c2cccc3cccnc23)CC1	none
COc1ccc(CNC(=O)c2sc(=S)n(-c3ccccc3)c2N)cc1	PRMT1 inh 21
CN1C(=O)c2cc(NC(=O)Cc3cccs3)ccc2OC[C@@H]2O[C@@H](CC(=O)N[C@H]3CCN(Cc4ccccc4)C3)CC[C@@H]21	none
CCCOc1ccc(-c2nc(CSCC(=O)NC3CC3)c(C)o2)cc1	none
CCN(CC)C(=O)C1CCC(CNS(=O)(=O)c2cccc3cccnc23)CC1 (stereo not given)	none
O=C1N[C@@H](c2ccccc2)COC(=O)[C@@H](Cc2ccc(F)cc2)C/C=C\C[C@@H]1CC(=O)N(CCO)Cc1ccccc1	none
Cn1cc(S(=O)(=O)N2CCc3ccccc32)cc1C(=O)NC1CCCCC1	none
COc1cc(C(=O)NC2CCCCN(Cc3cccc(Cl)c3)C2=O)cc(OC)c1OC (stereo not given)	none
O[C@H](COc1cccc(Br)c1)CN1CCC(C(O)(c2ccccc2)c2ccccc2)CC1	none
COC(=O)C1=NNC2C(=O)N(C3CCCCC3)C(=O)C12 (stereo not given)	UHRF1 binding 26
Cc1nc2cc(C(=O)O)ccc2s1	PRMT1 inh 21
COc1ccc(CNS(=O)(=O)/C=C/c2cc(C)ccc2CNC(=O)OC(C)(C)C)cc1	none
O=C(c1ccco1)N1CCN(C(c2cccs2)c2nnnn2C2CCCCC2)CC1 (stereo not given)	UHRF1 binding 86
CCCCc1c(O)nc(SCCN(C)C)n(-c2ccccc2)c1=O	PRMT1 inh 24
FC(F)(F)c1cccc(N2CCN(C3=Nc4ccccc4Sc4ccccc43)CC2)c1	none
COc1ccc(S(=O)(=O)N2CCOCC2)cc1NC(=O)CN(C)Cc1c(F)cccc1Cl	UHRF1 binding 24
O=C(CSc1nnnn1C1CCCC1)N1CCCc2ccccc21	UHRF1 binding 29
CCCCCCOc1ccc(N2C(=O)CC(SCCN)C2=O)cc1 (stereo not given)	none
CCCCNc1nc(Cl)nc(Nc2ccc(C)cc2)n1	UHRF1 binding 21
CCCCCNCC(=O)Nc1cc(C(F)(F)F)ccc1OCCOC	UHRF1 binding 48
CC1(c2ccc([N+](=O)[O-])cc2)Nc2ccccc2S1 (stereo not given)	PRMT1 inh 45.1
O=C1CC(Nc2ccc(N3CCOCC3)cc2)C(=O)N1Cc1ccccc1 (stereo not given)	LEDGF integ inh 22, SIAE primary 18
C#CC[N+]1(CC#Cc2ccccc2)CCCCC1	UHRF1 binding 38.2
CC(=O)N(c1ccccc1)c1nc(/C=C/C(=O)Nc2c(C)cc(C)cc2C)cs1	UHRF1 binding 99
c1ccc(OCCNc2ccn3nc(-c4ccccc4)cc3n2)cc1	none
CCOc1ccc(-n2c(N)c(C(=O)NCc3cccnc3)sc2=S)cc1	none
Cc1cc(C(=O)NNC(=O)/C=C/c2ccco2)c(C)o1	LEDGF integ inh 52.8, PRMT1 inh 23.4, UHRF1 binding 28.8
N=C1/C(=C/c2ccco2)C(=O)N=C2SC(CC(=O)N3CCCC3)=NN12	none
COc1ccc(/C=C/C(=O)NCCNC(=O)c2ccccc2)cc1OC	UHRF1 binding 24.6
O=C(O)c1cccc(S(=O)(=O)NCc2cccs2)c1	none
O=C(CCc1ccccc1)N[C@H]1[C@H](OC(=O)c2cccnc2)CCC[C@@]12C(=O)N(Cc1ccccc1)c1ccccc12	none
O=C(CSc1nc2cc(Cl)ccc2s1)NC(=O)NCc1ccco1	PRMT1 inh 21.2
O=C1CC(Sc2cccs2)C(=O)N1c1ccccc1 (stereo not given)	PRMT1 inh 49
OCCN(CCO)CC(O)COc1ccc2c(c1)OCO2 (stereo not given)	UHRF1 binding 67.0
C[C@@H]1/C=C/CC(=O)N[C@H](c2ccccc2)[C@H](C)/C=C/CC(=O)N[C@@H]1c1ccccc1	none
Cc1sc2nc(CSCC(=O)N(C)CC(=O)Nc3ccc(F)cc3)[nH]c(=O)c2c1C	PRMT1 inh 23
Cc1ccc(C(=O)NCCc2sc(C)nc2C)cc1	PRMT1 inh 23
CCC(=O)Nc1nnc(S(=O)(=O)N(C)Cc2ccco2)s1	UHRF1 binding 21
COC(=O)[C@@H]1[C@H]2C[C@H]3c4[nH]c5ccccc5c4CCN3C[C@@H]2CC[C@@H]1O	none
C=C1C(=O)[C@]23C[C@H]1CC[C@H]2[C@]1(C)CCC[C@@](C)(C(=O)OC)[C@H]1C[C@@H]3O	PRMT1 inh 24
Cc1ccc(S(=O)(=O)N2CCCCC2)cc1NC(=O)c1cc(F)c(F)c(F)c1F	UHRF1 binding 22.1
NC(=S)c1ccc[n+]([O-])c1	PRMT1 inh 59.1
CCOC(=O)CNC(=O)CSc1nc(-c2ccc(C)cc2)ns1	none
O=C(O)c1ccc(N/N=C/c2cn(Cc3ccccc3F)c3ccccc23)cc1	none
O=S(=O)(Nc1cc(Sc2cccc3cccnc23)c(O)c2ccccc12)c1ccc(F)cc1	LEDGF integ inh 24, PRMT1 inh 73
CC(=O)N(c1ccc2oc(=O)sc2c1)S(=O)(=O)c1cccc2cccnc12	PRMT1 inh 91
Clc1ccc([C@H]2OC[C@@]3(CNCc4ccccn4)CS[C@H](c4ccc(Cl)cc4)N23)cc1	none
Cc1cc(C)c2nc(N3CCCN(C(=O)c4ccco4)CC3)c(C#N)cc2c1	PRMT1 inh 22
CCOC(=O)[C@]12CCCCC/C=C\1N(CCc1ccc(Cl)cc1)C(=O)[C@H]2CC(=O)N1CCN(C(=O)C2CC2)CC1	none
Cc1ccc(S(=O)(=O)NC2CCCCC2)cc1C(=O)N1CCC(C(N)=O)CC1	UHRF1 binding 67.2
COc1cc2cccc(OC)c(=O)c2c(O)c1OC	none
O=C(OCCN1C(=O)c2ccccc2C1=O)c1cc(S(=O)(=O)N2CCOCC2)ccc1F	none
CCCCCC(=O)NC(=S)Nc1ccccc1C(=O)OC	UHRF1 binding 24
O=C(c1cccc(S(=O)(=O)N2CCOCC2)c1)N1CCCCCC1	UHRF1 binding 40
Cc1ccc(C(=O)n2ccc3ccc(-c4ccc5ccn(Cc6ccccc6)c5c4)cc32)cc1	none
COc1ccc(OC)c(CCNC(=O)C2CCN(c3ncnc4c3nc3n4CCCCC3)CC2)c1	UHRF1 binding 26
COC(=O)CCC(=O)OC1(C)C(=O)C=C2C=C(C3CC3)N(C3CCCC3)C=C2C1=O (stereo not given)	none
